FAK blocker = inhibitors of human focal adhesion kinase. Q05397. biochemical FAK kinase activity assay. inhibition, %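 (tested at 7 µM)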. 0.84% of 97,000 active; in the data active = inhibition above about 19%;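 note: 0% = DMSO and 100% = reference compound high control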
Pyk2 oligo antag = Pyk2 (human) oligomerization antagonism. Q293 cells, Pyk2 FERM NanoBiT luminescence; hits give low values. AID 1347419. Q14289. z-score (the deposit names both 25 µM and 10 µM). 0.83% of 99,000 active;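 active = Z-score of -3 or lower, scaled per plate to the spread of control and sample wells; inactive = z-score above -3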;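 note: negative z-score means lost luminescence so less FERM oligomerization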
Target sequence (Q14289 whole entry, looked up): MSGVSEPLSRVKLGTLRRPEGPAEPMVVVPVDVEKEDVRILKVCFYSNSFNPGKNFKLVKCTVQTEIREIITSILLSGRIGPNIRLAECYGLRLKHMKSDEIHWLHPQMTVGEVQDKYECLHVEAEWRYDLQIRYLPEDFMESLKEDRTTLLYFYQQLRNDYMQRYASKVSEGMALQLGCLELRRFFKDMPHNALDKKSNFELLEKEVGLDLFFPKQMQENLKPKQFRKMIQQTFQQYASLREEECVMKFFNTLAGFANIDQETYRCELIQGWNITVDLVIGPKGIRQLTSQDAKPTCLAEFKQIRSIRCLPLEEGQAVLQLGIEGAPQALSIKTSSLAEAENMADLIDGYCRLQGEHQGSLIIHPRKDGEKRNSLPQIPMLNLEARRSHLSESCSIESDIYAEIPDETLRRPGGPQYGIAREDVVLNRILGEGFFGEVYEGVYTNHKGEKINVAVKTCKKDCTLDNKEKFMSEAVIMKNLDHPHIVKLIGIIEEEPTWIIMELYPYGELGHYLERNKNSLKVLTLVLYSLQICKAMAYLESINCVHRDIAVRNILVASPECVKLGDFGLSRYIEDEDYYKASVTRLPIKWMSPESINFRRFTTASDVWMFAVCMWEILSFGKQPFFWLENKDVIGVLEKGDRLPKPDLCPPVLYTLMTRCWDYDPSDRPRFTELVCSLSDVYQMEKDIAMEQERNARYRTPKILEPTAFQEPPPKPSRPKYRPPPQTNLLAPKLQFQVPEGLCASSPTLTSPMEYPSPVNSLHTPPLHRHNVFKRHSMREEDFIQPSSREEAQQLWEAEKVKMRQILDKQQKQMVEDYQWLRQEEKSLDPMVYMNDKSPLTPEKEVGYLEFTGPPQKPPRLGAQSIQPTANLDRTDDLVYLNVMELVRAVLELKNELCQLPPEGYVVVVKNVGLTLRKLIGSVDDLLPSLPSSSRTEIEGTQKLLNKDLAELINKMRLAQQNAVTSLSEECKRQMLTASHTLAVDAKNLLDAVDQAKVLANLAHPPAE
PostGolgi ctrl = yeast control strain growth, post-Golgi counter-screen; efflux-deficient yeast background strain, growth absorbance A615, 16 h; inhibition, % at 10 µM; 5% of 98,000 active; AID 738
PostGolgi yeast = growth inhibition of a yeast mutant, post-Golgi transport screen. AID 739. inhibition, % at 10 µM. 0.9% of 98,000 active. post-Golgi transport phenotypic cell assay;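 note: yeast cells grown in 1536-well plates; yeast grown about 18 h at 30C before absorbance read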
Ecoli tolC = blocks growth of E. coli BW25113 tolC mutant; 2.2% of 65,000 active; OD615; AID 573; growth inhibition, % at 10 µM (by protocol);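 active = growth inhibition at or above a cutoff equal to the mean over every tested compound plus 3 SD, cut at about 60% in these data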;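 note: growth measured after 20 h incubation at 37 °C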
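Test system: E. coli BW25113 ΔtolC::kan bacteria | Medium: Kanamycin-containing LB broth (50 µg/mL) | Dosing: One dose of 10 µM final | Times: 20 h incubation with compound, 37 °C | Detection: Optical density read at 615 nm | Read-out basis: Percent growth inhibition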
Calb biofilm kill = kills Candida albicans biofilms; C. albicans biofilm + clotrimazole, Alamar Blue; inhibition, % at 6 µM; 0.14% of 85,000 active;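 active = inhibition above 20%; inactive = inhibition below 20%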;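 note: preformed 24 hr biofilms exposed to compound for 48 hr; 0% = biofilm without compound and 100% = blank killed by clotrimazole plus chlorhexidine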
Active calls of the source: *; nt = no result shown. Most compounds without a hit are left out; they make up all but 6.9% or so of the library. Cut-off read from the data, not from the text of the source, unless noted: active = inhibition above about 30%; inactive = the rest.

SMILES	FAK blocker	Pyk2 oligo antag	PostGolgi ctrl	PostGolgi yeast	Ecoli tolC	Calb biofilm kill
O=C(Nc1ccc(N2CCN(C(=O)c3ccco3)CC2)c(Cl)c1)c1c(F)c(F)c(F)c(F)c1F	-0.3	1.01	62.7*	21.6	77.3*	9.5
O=C(Nc1cccnc1)c1ccc2c(c1)C(=O)N(Cc1cccnc1)C2=O	-0.8	-1.33	30.1*	28.0	-15.0	2.2
O=C(CSc1nnc(-c2cc3ccccc3cc2O)n1Cc1ccco1)N1CCc2ccccc2C1	4.0	-0.43	80.0*	1.8	nt	-4.3
O=C(c1n[nH]c(=O)c2ccccc12)N1CCN(c2ccccc2Cl)CC1	5.0	0.06	49.9*	-1.9	6.9	2.4
COc1ccccc1NS(=O)(=O)c1cc([N+](=O)[O-])ccc1N/N=C/c1c(C)[nH]c2ccccc12	-1.7	-3.15*	24.3	-7.5	nt	nt
CN(Cc1ccccc1)Cc1nc2c(c(=O)n(C)c(=O)n2C)n1CCCc1ccccc1	-0.1	-0.25	51.6*	4.1	100.0*	2.1
CC1CCN(CC(=O)N2CCCc3c2c(=O)oc2ccc(OCc4ccccc4)cc32)CC1	1.2	0.04	7.0	4.0	nt	0.0
O=c1c2cc3c(cc2[nH]c(=S)n1CCN1CCOCC1)OCO3	2.8	1.3	35.8*	-0.8	-6.0	-6.8
O=C(O)CSc1ccc2ccccc2n1	-10.4	-0.2	7.4	4.6	-36.1	2.8
O=C(NCc1ccc2c(c1)OCO2)c1ccc2c(c1)C(=O)N(Cc1cccnc1)C2=O	1.6	0.3	2.8	-1.9	-8.6	1.1
Fc1ccc(C(c2nnnn2Cc2cccs2)N2CCN(C3CCCC3)CC2)cc1 (stereo unspecified)	-1.1	-1.47	12.8	11.9	-7.2	nt
c1ccc(-c2oc3ncnc(NCCCn4ccnc4)c3c2-c2ccccc2)cc1	17.2	-2.73	66.4*	2.6	97.5*	7.9
Clc1ccc(OCc2nnc(SCc3nnc(-c4ccccc4)o3)o2)c(Cl)c1	0.6	-0.8	41.3*	5.0	59.6	0.3
COCCCNC(=O)C1C2C=CC3(CN(Cc4ccc(C)cc4)C(=O)C13)O2 (stereo unspecified)	0.2	-0.61	33.0*	-7.0	-11.1	11.7
CCCCCc1c(O)nc(SCC(=O)NCC2CCCO2)[nH]c1=O (stereo unspecified)	1.9	-0.23	nt	nt	-0.5	1.4
CC(c1nnnn1C1CCCCC1)N(Cc1ccccc1)Cc1cccnc1 (stereo unspecified)	-1.2	-0.75	13.4	-5.6	48.8	nt
Cc1cc(C)n(-c2nc3sc4c(c3c(=O)[nH]2)CCCC4)n1	2.4	nt	98.0*	98.7*	nt	6.8
Cc1c(C(=O)N2CCN(c3ccccc3)CC2)sc2ncnc(N3CCN(c4ccccc4)CC3)c12	-0.5	nt	nt	nt	14.9	10.4
C=CCc1cccc(CNc2nc3ccccc3n2C(C)C)c1O	-2.9	-0.77	46.7*	-5.0	-8.1	6.7
COc1ccc(CN(C(=O)CSc2nnc(-c3ccc(F)cc3)o2)c2ccc(F)cc2)cc1	nt	-2.13	38.3*	5.2	26.9	0.8
Fc1ccc(NC(=S)N2CCCc3ccccc32)cc1	2.9	-0.39	2.3	0.9	nt	nt
Cc1nc(-c2cccc(-c3noc(C)n3)c2)no1	4.8	1.11	-2.9	-1.4	-7.4	1.9
CC(C)(C)C(=O)O/N=C1/C(=O)N(c2ccccc2)c2ccccc21	4.9	-0.18	39.7*	15.0	nt	nt
Cc1ccc(C)c(C(=O)CC2(O)C(=O)Nc3ccccc32)c1 (stereo unspecified)	10.4	0.74	-4.0	-6.3	-3.5	6.3
CC1CCOC(c2coc3ccccc3c2=O)O1 (stereo unspecified)	nt	0.77	nt	nt	nt	nt
SMILES	FAK blocker	Pyk2 oligo antag	PostGolgi ctrl	PostGolgi yeast	Ecoli tolC	Calb biofilm kill
Cc1ccc(S(=O)(=O)Cc2ccc(C(=O)OCc3ccccc3)cc2)cc1	1.6	-0.47	35.3*	-4.0	nt	2.6
COc1ccccc1-c1cc(C(F)(F)F)nc(N2CCN(c3ccccc3)CC2)n1	1.5	-0.86	2.8	-3.1	-4.6	3.6
O=S(=O)(c1cccc(-c2csc(-c3ccccc3)n2)c1)N1CCOCC1	12.5	-1.83	23.0	-6.2	4.8	7.2
CCOC(=O)c1c(OCC)[nH]c2c1cc(O)c1ccccc12	4.6	-0.42	13.7	3.8	29.1	5.1
COc1ccc(C(=O)OCC(=O)Nc2ccc(F)c(F)c2F)cc1OC	0.5	1.54	10.7	-20.0	nt	5.8
Cn1c(=O)c2c(nc(SCC(=O)Nc3ccc(N4CCOCC4)c(Cl)c3)n2C)n(C)c1=O	nt	nt	nt	nt	-10.6	nt
CC1CCCCN1C(=S)NCCc1ccccc1 (stereo unspecified)	2.7	0.36	5.7	-1.4	nt	nt
CC(C)(C)OC(=O)N[C@@H](Cc1ccccc1)c1nnc(S(=O)(=O)Cc2cccc(F)c2)o1	-5.9	nt	22.1	17.6	9.5	8.7
O=C(O)C1CCCCC1C(=O)NCCc1c[nH]c2ccccc12 (stereo unspecified)	0.6	-0.09	-0.5	-4.1	-13.9	7.3
CS(=O)(=O)N1CCc2cc(-c3csc(NC(=O)Cc4cccs4)n3)ccc21	4.3	-1.7	0.3	-5.0	61.6*	7.7
N#CCCN1CCN(CCC#N)CC1	2.3	0.23	8.8	-0.3	-27.2	1.9
CC(C)c1ccc(-c2nnn(Cc3nc4ccccc4s3)n2)cc1	3.1	-1.84	16.1	1.6	80.0*	11.0
CCNc1nc2c(c(=O)n(Cc3ccccc3)c(=O)n2C)n1Cc1ccccc1	0.9	-3.48*	30.4*	-1.1	33.3	nt
N#Cc1ccccc1/C=N/Nc1nc(-c2ccccc2)c2cc(Br)ccc2n1	16.3	-0.59	10.2	4.7	nt	nt
Clc1ccc(Cn2ncc3c(NCc4ccccc4)ncnc32)cc1	0.6	-1.93	40.6*	-5.6	nt	5.7
CC(C)(C)Nc1nc(SCc2ccccc2)nc(N2CCOCC2)n1	-0.2	-0.54	47.0*	-6.0	53.7	1.2
CSc1ccc(S(=O)(=O)Nc2ccc3c4c(cccc24)CC3)cc1	7.9	-0.2	65.8*	23.2	nt	nt
C=CCn1c(COc2cccc3ccc(C)nc23)nnc1SCC(=O)OC	0.3	0.81	3.9	30.5*	-4.3	2.2
Cc1ccccc1NC(=O)c1nc[nH]c1C(=O)NCc1ccccc1	5.9	-0.78	53.3*	5.8	41.2	7.6
CC1=C(C(=O)OC(C)C)C(c2ccccn2)n2ncnc2N1 (stereo unspecified)	-1.5	nt	33.4*	-1.2	-10.5	-4.2
CC(C)(C)c1ccc(C2C3=C(CCCC3=O)NC3=C2C(=O)c2ccccc23)cc1 (stereo unspecified)	1.8	-0.02	32.4*	-18.5	nt	nt
COc1cc(C(=O)O)nc2ccccc12	4.1	-0.11	-6.0	-1.4	10.7	8.7
N#Cc1nc(COc2cccc(Cl)c2)oc1NCc1ccco1	4.0	nt	33.5*	24.7	46.0	13.3
COc1ccc2[nH]c3nc(SCC(=O)NNC(=O)c4ccc(OC)c(OC)c4)nnc3c2c1	-0.4	-0.18	8.5	-9.6	nt	nt
CCOC(=O)C1CCCN(C(=O)c2cn(CC)c3ccc(S(=O)(=O)N(C)C)cc3c2=O)C1 (stereo unspecified)	3.7	nt	-1.8	-4.2	-16.5	11.4
O=C1OCC(CO)(CO)N=C1NNc1ccc(Cl)c(Cl)c1	-8.9	1.49	18.9	92.0*	nt	nt
CO/N=C(\c1nonc1N)N1CCN(c2ccc(Cl)cc2[N+](=O)[O-])CC1	0.8	-1.08	57.7*	-7.2	nt	nt
CC(/C=C1\SC(=O)N(CC(=O)Nc2cccc(O)c2)C1=O)=C\c1ccccc1	-0.6	-0.1	30.6*	0.4	nt	nt

From PubChem BioAssay
